pIC50: −log10 of the molar value.
How the values were obtained:
Rattus norvegicus [1] = species on record: Rattus norvegicus; assay: Ability to block apomorphine-induced stereotypy in rats.; assay type: functional
Outline: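 Male Wistar rats (150–250 g), 6–10 per dose group, given distilled water or test drug ip; apomorphine 1.5 mg/kg sc 50 min later. Rats were placed singly in cages and scored 10 min afterwards for continuous stereotyped licking or sniffing. Inhibition was the number of animals protected versus controls. ED50 was obtained by probit analysis.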

Mus musculus = species on record: Mus musculus; assay: Ability to inhibit apomorphine-induced climbing behavior in mice.; assay type: functional
Outline: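 Male CD-1 mice (18–30 g) were adapted for 1 h in wire-mesh cages, 8 per dose group. Distilled water or drug was given ip 30 or 60 min before apomorphine 1.5 mg/kg sc.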

Rattus norvegicus [2] = assay: Induction of catalepsy in rats was determined after 1 hr of intraperitoneal administration of the compound; assay type: functional; settings: ip
Outline: (§1)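 Male Wistar rats (150–250 g), 6–10 per dose group, dosed ip with distilled water or drug. Each hour for 6 h, forepaws were placed on an elevated wooden bar; remaining there 60 s counted as cataleptic.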

Rattus norvegicus [3] = assay: Social interaction of rats was determined after 1 hr of intraperitoneal administration at 0.5 mg/kg; assay type: functional
Outline: (§2)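 Pairs of male Wistar rats (200–275 g) were acclimated to the arena for 8 min on two days. On day 3, unfamiliar pairs were formed, six pairs per group, and dosed with drug or vehicle. Interaction time and total activity were compared by one-way ANOVA with Duncan's test.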

Rattus norvegicus [4] = assay: Pole climb escape failures of rats was determined after 1 hr of intraperitoneal administration of the compound; assay type: functional; settings: ip
Outline: (§3)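 Male Long Evans rats trained to 80% avoidance in a discrete-trial signaled pole-climb paradigm: 25 trials per 50 min session, maximum 26 s of shock per trial. Distilled water or drug was given ip, 6 per dose group, at a 60 min pretreatment. Avoidance responses and escape failures were compared with water controls. ED50 by linear regression.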

Rattus norvegicus [5] = assay: Pole climb avoiding activity in rats was determined after 1 hr of intraperitoneal administration of the compound; assay type: functional; settings: ip; outline: as §3
Rattus norvegicus [6] = assay: Intracranial self stimulation in rat was determined after 1 hr of intraperitoneal administration of the compound; assay type: functional; settings: ip
Outline: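 Male Wistar rats (300–400 g) with chronic electrodes in the medial forebrain bundle at the preoptic level, trained after 2 weeks of recovery to lever-press for biphasic square-wave pulse trains. Once baseline responding was stable, drug was given (3–6 per dose group) and compared with nondrug controls. ED50 was calculated by linear regression on percent change from control.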

Rattus norvegicus [7] = assay: Antagonistic activity administered intraperitoneally on head twitches induced by 5- HTP; assay type: functional; settings: ip
Outline: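 Male Wistar rats (180–280 g), groups of eight. L-5-HTP given ip (240 mg/10 mL distilled water with Tween 80); compounds given ip 30 min after 5-HTP. At 60 min post-5-HTP, head twitches were counted for 10 min per rat under white noise, then expressed as percent change from vehicle. Dose–response used 3–4 dose groups; ED50 by linear regression.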

Rattus norvegicus [8] = assay: Induction of catalepsy in rats was determined after 1 hr of intraperitoneal administration at 80 mg/kg; assay type: functional
Outline: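 Male Wistar rats (150–250 g, 6–10/dose group) were dosed ip with compound or distilled water. Every hour for 6 h after dosing, the forepaws were placed on an elevated wooden bar, and a rat was scored cataleptic if the paws stayed on the bar for 60 s.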

Rattus norvegicus [9] = assay: Antipsychotic efficacy of compound at intraperitoneal dose of 20 mg/kg on 1.8 (A10 units) dopamine neurons in the mesolimbic region of rat; assay type: functional
Outline: (§4)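 Male Wistar rats (280–360 g) were dosed ip once daily for 21 days with compound suspended in distilled water plus 1 drop Tween 80; vehicle rats served as controls. Sampling began 2 h after the last dose under chloral hydrate anesthesia (400 mg/kg ip). Spontaneously active A9 and A10 dopamine units were counted per 12 tracks. Groups were compared by one-way ANOVA with Newman–Keuls post hoc.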

Rattus norvegicus [10] = assay: Social interaction of rats was determined after 1 hr of intraperitoneal administration at 10 mg/kg; assay type: functional
Outline: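 Pairs of male Wistar rats (200–275 g) were acclimated to the arena for 8 min on two consecutive days. On day 3, unfamiliar rats (six pairs/group) got drug or vehicle, and 30 or 60 min later they were paired and observed for 5 min. Social interaction time and total activity were compared with controls by one-way ANOVA and Duncan's test.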

Rattus norvegicus [11] = assay: Side effect liability of compound at intraperitoneal dose of 20 mg/kg on 13.7 (A9 units)dopamine neurons in the nigrostriatal in rat; assay type: functional; outline: as §4
Rattus norvegicus [12] = assay: Intracranial self stimulation in rat was determined after 1 hr of oral administration of the compound; assay type: functional
Rattus norvegicus [13] = assay: Antipsychotic efficacy of compound at intraperitoneal dose of 10 mg/kg on 6.1 (A10 units)dopamine neurons in the mesolimbic in rat; assay type: functional
[14] = molecular target: Muscarinic acetylcholine receptor M3 (Rattus norvegicus, UniProt P08483); assay: Binding affinity against Muscarinic acetylcholine receptor using [3H]quinuclidinyl benzilate
[15] = molecular target: Serotonin 2 (5-HT2) receptor (Rattus norvegicus, UniProt P30994+P08909+P14842); assay: Affinity for 5-hydroxytryptamine 2 receptor binding sites by its ability to displace [3H]spiperone from rat frontal cortex.
[16] = molecular target: 5-hydroxytryptamine receptor 2A (Bos taurus, UniProt Q75Z89); assay: Binding affinity against 5-hydroxytryptamine 2 receptor was determined using [ [3H]spiperone radioligand
Rattus norvegicus [17] = assay: Side effect liability of compound at intraperitoneal dose of 10 mg/kg on 16.1 (A9 units) dopamine neurons in the nigrostriatal in rat; assay type: functional
[18] = molecular target: T1, 5-hydroxytryptamine receptor 1A (Mus musculus, UniProt Q64264); assay: Binding affinity against 5-hydroxytryptamine 1A receptor was determined using [3H]-8-OH-DPAT radioligand
T1 sequence (Q64264 whole entry): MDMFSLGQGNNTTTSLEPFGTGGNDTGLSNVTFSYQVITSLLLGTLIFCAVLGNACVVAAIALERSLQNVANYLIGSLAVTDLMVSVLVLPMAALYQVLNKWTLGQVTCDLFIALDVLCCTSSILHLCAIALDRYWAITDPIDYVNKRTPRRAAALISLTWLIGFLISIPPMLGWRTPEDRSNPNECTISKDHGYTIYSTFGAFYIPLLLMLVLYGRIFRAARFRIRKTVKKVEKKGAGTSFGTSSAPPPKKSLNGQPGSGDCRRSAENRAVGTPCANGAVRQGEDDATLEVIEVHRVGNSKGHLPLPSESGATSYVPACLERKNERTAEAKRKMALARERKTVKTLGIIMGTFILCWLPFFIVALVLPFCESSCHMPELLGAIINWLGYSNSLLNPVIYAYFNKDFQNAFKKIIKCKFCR

Rattus norvegicus [19] = assay: Antipsychotic efficacy of compound at intraperitoneal dose of 5 mg/kg on 6.1 dopamine neurons in the mesolimbic (A10) units in rat; assay type: functional
D(1A) dopamine receptor = D(1A) dopamine receptor (Mus musculus, UniProt Q61616); assay: Binding affinity against Dopamine receptor D1 was determined using [3H]SCH-23390 radioligand
Rattus norvegicus [20] = assay: Social interaction of rats was determined after 1 hr of intraperitoneal administration at 1 mg/kg; assay type: functional; outline: as §2
Rattus norvegicus [21] = assay: Side effect liability of compound at intraperitoneal dose of 5 mg/kg on 16.1 (A9 units)dopamine neurons in the nigrostriatal in rat; assay type: functional
[22] = molecular target: Sigma non-opioid intracellular receptor 1 (Homo sapiens, UniProt Q99720); assay: Binding affinity against sigma receptor using [3H]-( +)-SKF10,047 radioligand
Rattus norvegicus [23] = assay: Antipsychotic efficacy of compound at intraperitoneal dose of 0.5 mg/kg on 6.8 (A10 units) dopamine neurons in the mesolimbic region of rat; assay type: functional
Rattus norvegicus [24] = assay: Induction of catalepsy in rats was determined after 2 hr of intraperitoneal administration of the compound; assay type: functional; settings: ip; outline: as §1
Rattus norvegicus [25] = assay: Social interaction of rats was determined after 1 hr of intraperitoneal administration at […]; assay type: functional
Rattus norvegicus [26] = assay: Side effect liability of compound at intraperitoneal dose of 0.5 mg/kg on 6.2 (A9 units)dopamine neurons in the nigrostriatal in rat; assay type: functional

D(1A) dopamine receptor, sequence (Q61616 whole entry): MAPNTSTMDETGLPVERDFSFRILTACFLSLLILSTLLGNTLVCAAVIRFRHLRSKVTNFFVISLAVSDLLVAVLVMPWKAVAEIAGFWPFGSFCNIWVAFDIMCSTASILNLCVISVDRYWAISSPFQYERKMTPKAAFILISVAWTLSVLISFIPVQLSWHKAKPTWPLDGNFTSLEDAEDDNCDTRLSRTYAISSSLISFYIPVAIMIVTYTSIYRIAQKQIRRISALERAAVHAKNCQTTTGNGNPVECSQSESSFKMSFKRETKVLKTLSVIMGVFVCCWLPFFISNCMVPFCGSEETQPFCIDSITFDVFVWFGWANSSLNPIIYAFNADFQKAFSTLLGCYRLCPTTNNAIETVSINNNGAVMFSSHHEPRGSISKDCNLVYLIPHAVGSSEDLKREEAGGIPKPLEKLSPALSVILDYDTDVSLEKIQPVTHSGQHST
Sigma non-opioid intracellular receptor 1, sequence (Q99720 whole entry): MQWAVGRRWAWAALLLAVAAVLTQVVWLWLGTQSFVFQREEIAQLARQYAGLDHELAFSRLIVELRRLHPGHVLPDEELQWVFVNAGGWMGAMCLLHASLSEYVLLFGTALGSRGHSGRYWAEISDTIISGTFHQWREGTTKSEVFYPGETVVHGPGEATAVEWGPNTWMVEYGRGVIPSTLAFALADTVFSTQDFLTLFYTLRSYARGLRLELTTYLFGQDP
5-hydroxytryptamine receptor 2A, sequence (Q75Z89 whole entry): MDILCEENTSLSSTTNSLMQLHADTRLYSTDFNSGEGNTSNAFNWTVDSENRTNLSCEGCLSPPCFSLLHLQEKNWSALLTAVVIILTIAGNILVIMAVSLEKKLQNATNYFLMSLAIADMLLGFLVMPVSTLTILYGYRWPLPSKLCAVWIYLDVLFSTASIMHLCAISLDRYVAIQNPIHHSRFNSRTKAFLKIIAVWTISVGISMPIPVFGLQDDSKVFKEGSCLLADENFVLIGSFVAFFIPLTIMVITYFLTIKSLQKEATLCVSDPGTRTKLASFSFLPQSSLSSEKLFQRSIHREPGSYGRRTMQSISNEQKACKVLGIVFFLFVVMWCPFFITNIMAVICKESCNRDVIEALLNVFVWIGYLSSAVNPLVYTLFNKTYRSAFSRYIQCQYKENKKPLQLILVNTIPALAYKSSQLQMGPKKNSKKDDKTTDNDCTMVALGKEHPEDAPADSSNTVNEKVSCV
Muscarinic acetylcholine receptor M3, sequence (P08483 whole entry): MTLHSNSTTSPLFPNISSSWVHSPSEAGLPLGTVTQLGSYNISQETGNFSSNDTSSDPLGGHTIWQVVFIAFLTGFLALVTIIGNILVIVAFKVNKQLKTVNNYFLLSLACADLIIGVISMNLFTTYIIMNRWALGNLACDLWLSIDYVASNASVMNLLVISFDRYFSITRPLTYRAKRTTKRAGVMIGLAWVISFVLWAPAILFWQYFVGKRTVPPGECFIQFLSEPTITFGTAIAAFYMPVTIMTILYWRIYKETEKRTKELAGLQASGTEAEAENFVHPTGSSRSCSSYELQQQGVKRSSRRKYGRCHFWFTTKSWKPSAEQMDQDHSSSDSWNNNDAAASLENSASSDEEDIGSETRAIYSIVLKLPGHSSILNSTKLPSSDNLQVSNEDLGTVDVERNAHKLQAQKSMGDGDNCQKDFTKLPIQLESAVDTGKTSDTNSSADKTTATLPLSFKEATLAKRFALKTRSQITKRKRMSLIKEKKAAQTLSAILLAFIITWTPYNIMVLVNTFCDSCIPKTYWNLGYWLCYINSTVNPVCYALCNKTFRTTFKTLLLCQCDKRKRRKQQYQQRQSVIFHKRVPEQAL

Row | Structure (SMILES) | ED50 (Rattus norvegicus [1]) [mg/kg] | ED50 (Mus musculus) [mg/kg] | ED50 (Rattus norvegicus [2]) [mg/kg] | ED50 (Rattus norvegicus [4]) [mg/kg] | ED50 (Rattus norvegicus [5]) [mg/kg] | ED50 (Rattus norvegicus [6]) [mg/kg] | ED50 (Rattus norvegicus [7]) [mg/kg] | further results
1 | Cc1nc2n(c(=O)c1CCN1CCC(c3noc4cc(F)ccc34)CC1)CCCC2 [RISPERIDONE] | 3.2 | 0.062 | 5.7 | 1.3 | 0.48 | 0.13 |  | Activity (Rattus norvegicus [3]): 27%
2 | CN1CCN(C2=Nc3cc(Cl)ccc3Nc3ccccc32)CC1 [CLOZAPINE] | > 40 |  |  | 29.3 | 11.3 | 7.4 | 0.43 | Activity (Rattus norvegicus [8]): 0%; Change (Rattus norvegicus [9]): -79%; Activity (Rattus norvegicus [10]): 39%; Change (Rattus norvegicus [11]): 37%
3 | COc1cc(C(C)=O)ccc1OCCCN1CCC(c2noc3cc(F)ccc23)CC1 [ILOPERIDONE] | 34.8 | 0.095 | 30.7 | 5.2 | 0.7 | 0.15 | 0.07 | ED50 (Rattus norvegicus [12]): 1.03 mg/kg; Change (Rattus norvegicus [13]): -40%; pIC50 [14]: < 6.00; IC50 [15]: 9 nM; pIC50 [16]: 8.05; Change (Rattus norvegicus [17]): 45%; pIC50 [18]: 6.68; Change (Rattus norvegicus [19]): -41%; pIC50 (D(1A) dopamine receptor): 6.12; Activity (Rattus norvegicus [20]): 31%; Change (Rattus norvegicus [21]): 81%; pIC50 [22]: 7.19
4 | O=C(CCCN1CCC(O)(c2ccc(Cl)cc2)CC1)c1ccc(F)cc1 [HALOPERIDOL] | 0.6 | 0.11 |  | 0.22 | 0.043 | 0.077 | 0.29 | Change (Rattus norvegicus [23]): -35%; ED50 (Rattus norvegicus [24]): 0.65 mg/kg; Activity (Rattus norvegicus [25]): -26%; Change (Rattus norvegicus [26]): -30%

Source: ChEMBL document CHEMBL1128281 (J Med Chem, 1995)
